Measurements published in ChEMBL document CHEMBL3352608, “Medicinal chemistry optimization of antiplasmodial imidazopyridazine hits from high throughput screening of a softfocus kinase library: part 2” (J Med Chem, 2014).
≈ marks a conversion by molar mass, not a printed value.

What was measured:
Liver = test: Metabolic stability in mouse liver microsomes assessed as compound remaining after 30 mins; assay type: ADME; conditions: 0.5 h
Outline: (§1)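 One-point microsomal stability test: compound incubated 30 min with human, rat or mouse liver microsomes; percentage of parent remaining measured.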

Liver microsome [1] = test: Metabolic stability in human liver microsomes assessed as compound remaining after 30 mins; assay type: ADME; conditions: 0.5 h; outline: as §1
Liver microsome [2] = test: Metabolic stability in rat liver microsomes assessed as compound remaining after 30 mins; assay type: ADME; conditions: 0.5 h; outline: as §1
Plasmodium berghei = test: Antimalarial activity against Plasmodium berghei ANKA infected in mouse assessed as reduction in parasitemia at 50 mg/kg/day, po qd administered for 4 days relative to control; assay type: functional; set-up: Activity: scale not given: the % may be the effect or the level left
Outline: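 Mice (n = 3) infected with GFP-transfected P. berghei ANKA; compound in HPMC suspension vehicle given orally once daily at 4, 24, 48 and 72 h after infection. Blood collected day 4 (96 h post-infection); parasitemia by flow cytometry (detection limit 0.1%). Activity = difference in mean % parasitemia between control and treated groups, as % of control.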

[3] = Aqueous solubility of the compound at pH 6.5; assay type: physicochemical; conditions: buffer
Plasmodium falciparum [4] = test: Antiplasmodial activity against Plasmodium falciparum K1 by [3H]hypoxanthine incorporation assay; assay type: functional, organism-based
Outline: (§2)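 Modified [3H]-hypoxanthine incorporation assay on P. falciparum asexual cultures, chloroquine and artesunate as references in every run. IC50 values are means of ≥2 independent experiments; individual values mostly within 2-fold (maximum 3-fold).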

Plasmodium falciparum [5] = test: Antiplasmodial activity against Plasmodium falciparum NF54 by [3H]hypoxanthine incorporation assay; assay type: functional, organism-based; outline: as §2
[6] = Aqueous solubility of the compound at pH 2; assay type: physicochemical; conditions: buffer
[7] = biological target: Voltage-gated inwardly rectifying potassium channel KCNH2 (Homo sapiens, UniProt Q12809); test: Inhibition of human ERG channel by patch clamp technique
Voltage-gated inwardly rectifying potassium channel KCNH2, sequence (Q12809 whole entry): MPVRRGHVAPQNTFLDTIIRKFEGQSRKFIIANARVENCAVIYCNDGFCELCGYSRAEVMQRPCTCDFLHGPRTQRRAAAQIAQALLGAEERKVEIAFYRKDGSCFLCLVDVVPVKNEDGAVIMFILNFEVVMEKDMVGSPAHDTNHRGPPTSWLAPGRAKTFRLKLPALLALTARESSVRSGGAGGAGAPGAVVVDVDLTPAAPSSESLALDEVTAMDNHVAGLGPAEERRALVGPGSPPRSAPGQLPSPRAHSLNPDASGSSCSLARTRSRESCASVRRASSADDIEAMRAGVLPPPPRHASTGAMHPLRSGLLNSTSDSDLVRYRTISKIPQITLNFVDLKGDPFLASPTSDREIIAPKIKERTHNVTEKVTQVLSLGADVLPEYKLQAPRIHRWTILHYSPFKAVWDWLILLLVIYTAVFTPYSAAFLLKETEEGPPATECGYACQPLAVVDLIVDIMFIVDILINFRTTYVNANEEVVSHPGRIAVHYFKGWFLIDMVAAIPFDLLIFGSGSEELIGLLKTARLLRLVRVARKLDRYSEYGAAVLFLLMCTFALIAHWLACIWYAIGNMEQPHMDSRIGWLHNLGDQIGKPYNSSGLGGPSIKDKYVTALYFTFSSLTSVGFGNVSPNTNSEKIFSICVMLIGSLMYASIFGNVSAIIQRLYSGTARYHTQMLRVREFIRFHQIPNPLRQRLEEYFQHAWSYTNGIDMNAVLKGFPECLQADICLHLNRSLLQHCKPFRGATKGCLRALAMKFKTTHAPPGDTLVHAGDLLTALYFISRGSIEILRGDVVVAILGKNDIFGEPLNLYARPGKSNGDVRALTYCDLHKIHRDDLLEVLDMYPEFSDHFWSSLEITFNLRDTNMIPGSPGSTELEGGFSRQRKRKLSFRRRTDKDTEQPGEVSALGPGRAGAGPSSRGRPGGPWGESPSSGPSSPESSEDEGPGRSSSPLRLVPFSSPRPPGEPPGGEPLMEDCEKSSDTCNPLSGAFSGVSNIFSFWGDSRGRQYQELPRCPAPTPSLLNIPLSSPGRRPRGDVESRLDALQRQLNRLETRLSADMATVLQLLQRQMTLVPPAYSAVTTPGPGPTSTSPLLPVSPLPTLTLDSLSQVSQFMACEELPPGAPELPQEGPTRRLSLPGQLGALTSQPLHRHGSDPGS

[8] = Selectivity index, ratio of IC50 for CHO cells to IC50 for Plasmodium falciparum; assay type: toxicity, cell-based; conditions: hamster, read-out: Ratio IC50
CHO = test: Cytotoxicity against CHO cells; assay type: cell-based, Cricetulus griseus; conditions: chinese hamster
[9] = test system: CHO cells (Cricetulus griseus); test: Cytotoxicity against Chinese hamster CHO cells
[10] = test system: CHO cells (Cricetulus griseus); test: Selectivity index, ratio of IC50 for Chinese hamster CHO cells to IC50 for Plasmodium falciparum
[11] = Plasma concentration in mouse infected with Plasmodium berghei ANKA at 50 mg/kg/day, po after 24 hrs by HPLC analysis; assay type: ADME, organism-based; set-up: route oral
Outline: (§3)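 P. berghei-infected mice dosed orally at 50 mg/kg daily for 4 days; blood sampled 1, 4 and 24 h after the first dose and analysed by HPLC for drug levels.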

[12] = Plasma concentration in mouse infected with Plasmodium berghei ANKA at 50 mg/kg/day, po after 4 hrs by HPLC analysis; assay type: ADME, organism-based; set-up: route oral; outline: as §3
[13] = Plasma concentration in mouse infected with Plasmodium berghei ANKA at 50 mg/kg/day, po after 1 hr by HPLC analysis; assay type: ADME, organism-based; set-up: route oral; outline: as §3

| SMILES | Stability (Liver) | Stability (Liver microsome [1]) | Stability (Liver microsome [2]) | Activity (Plasmodium berghei) [%] | MSD (Plasmodium berghei) [days] | solubility [3] [µM] | IC50 (Plasmodium falciparum [4]) [nM] | IC50 (Plasmodium falciparum [5]) [nM] | solubility [6] [µM] | IC50 [7] [nM] | selectivity ratio [8] | Activity (CHO) | Activity [9] | selectivity ratio [10] | concentration at 24 h [11] [nM] | concentration at 4 h [12] [nM] | concentration at 1 h [13] [nM] |
| --- | --- | --- | --- | --- | --- | --- | --- | --- | --- | --- | --- | --- | --- | --- | --- | --- | --- |
| CS(=O)(=O)c1cccc(-c2ccc3ncc(-c4ccc(C(=O)N5CCNCC5)cc4)n3n2)c1 | Stable | Stable | Stable | <40 | 4 | – | – | – | – | – | – | – | – | – | – | – | – |
| CS(=O)(=O)c1cncc(-c2ccc3ncc(-c4ccc(S(=O)(=O)C5CC5)cc4)n3n2)c1 | – | – | – | – | – | < 5 | 484 | 662 | < 5 | – | – | – | – | – | – | – | – |
| O=S(=O)(c1cccc(-c2ccc3ncc(-c4ccc(-c5nnn[nH]5)cc4)n3n2)c1)C1CC1 | – | – | – | <40 | 4 | 183 (≈ 81.2 µg/mL) | 25 | 43 | < 5 | > 33000 | – | – | – | – | – | – | – |
| CS(=O)(=O)c1cccc(-c2ccc3ncc(-c4ccc(S(C)(=O)=O)nc4)n3n2)c1 | – | – | – | – | – | < 5 | 9.9 | 12 | < 5 | – | – | – | – | – | – | – | – |
| CS(=O)(=O)c1ccc(-c2cnc3ccc(-c4cncc(C(F)(F)F)c4)nn23)cc1 | – | – | – | – | – | < 5 | – | 1050 | < 5 | – | – | – | – | – | – | – | – |
| C[S+]([O-])c1cccc(-c2ccc3ncc(-c4ccc(C(N)=O)cc4)n3n2)c1 (stereo not given) | – | – | – | – | – | < 5 | – | 103 | 112 (≈ 42.2 µg/mL) | – | – | – | – | – | – | – | – |
| CS(=O)(=O)c1cccc(-c2ccc3ncc(-c4ccc(S(=O)(=O)CCCN)cc4)n3n2)c1 | Stable | Stable | Stable | – | – | 180 (≈ 84.7 µg/mL) | 9.4 | 11 | > 200 | – | > 1000 | Non-toxic | Non-toxic | > 1000 | – | – | – |
| CS(=O)(=O)c1cncc(-c2ccc3ncc(-c4cncc(S(C)(=O)=O)c4)n3n2)c1 | – | – | – | – | – | 53 (≈ 22.8 µg/mL) | 473 | 636 | 183 (≈ 78.6 µg/mL) | – | – | – | – | – | – | – | – |
| CS(=O)(=O)c1ccc(-c2cnc3ccc(-c4cccc(C(=O)NCCO)c4)nn23)cc1 | Unstable | Unstable | Unstable | – | – | > 100 | – | – | > 200 | – | – | – | – | – | – | – | – |
| CS(=O)(=O)c1cccc(-c2ccc3ncc(-c4ccc(N)nc4)n3n2)c1 | – | – | – | – | – | < 5 | 19 | 23 | 192 (≈ 70.2 µg/mL) | – | – | – | – | – | – | – | – |
| CS(=O)(=O)c1cncc(-c2cnc3ccc(-c4cccc(S(=O)(=O)C5CC5)c4)nn23)c1 | – | – | – | – | – | < 5 | 31 | 37 | 18 (≈ 8.18 µg/mL) | – | – | – | – | – | – | – | – |
| CS(=O)(=O)c1cccc(-c2ccc3ncc(-c4cncc(S(C)(=O)=O)c4)n3n2)c1 | – | – | – | – | – | < 5 | 42 | 58 | 16 (≈ 6.86 µg/mL) | – | – | – | – | – | – | – | – |
| C[S+]([O-])c1ccc(-c2cnc3ccc(-c4cccc(S(C)(=O)=O)c4)nn23)cc1 (stereo not given) | Stable | Stable | Stable | 99.7 | 14 | 98 (≈ 40.3 µg/mL) | – | 6.5 | 207 (≈ 85.2 µg/mL) | – | – | – | – | – | – | – | – |
| CS(=O)(=O)c1ccc(-c2cnc3ccc(-c4cccc(S(=O)(=O)C5CC5)c4)nn23)cn1 | – | – | – | – | – | < 5 | 2 | 3.3 | < 5 | – | – | – | – | – | – | – | – |
| CS(=O)(=O)c1cccc(-c2ccc3ncc(-c4ccc(S(=O)(=O)N5CCNCC5)cc4)n3n2)c1 | Unstable | Unstable | Unstable | – | – | 162 (≈ 80.6 µg/mL) | 8.8 | 14 | 166 (≈ 82.6 µg/mL) | – | – | – | – | – | – | – | – |
| CS(=O)(=O)c1ccc(-c2cnc3ccc(-c4cccc(S(=O)(=O)CCO)c4)nn23)cc1 | – | – | – | – | – | 8.6 (≈ 3.93 µg/mL) | – | 2.2 | 190 (≈ 86.9 µg/mL) | – | – | – | – | – | – | – | – |
| CS(=O)(=O)c1ccc(-c2cnc3ccc(-c4cccc(C(=O)N5CCC(O)CC5)c4)nn23)cc1 | Stable | Stable | Stable | – | – | 178 (≈ 84.8 µg/mL) | – | 6.5 | > 200 | – | – | – | – | – | – | – | – |
| CS(=O)(=O)c1ccc(-c2cnc3ccc(-c4ccnc(C(F)(F)F)c4)nn23)cc1 | – | – | – | – | – | < 5 | 26 | 45 | 5.4 (≈ 2.26 µg/mL) | – | > 1000 | Non-toxic | Non-toxic | > 1000 | – | – | – |
| CS(=O)(=O)c1cccc(-c2ccc3ncc(-c4ccc(C(=O)N5CCC(O)C5)cc4)n3n2)c1 (stereo not given) | Stable | Stable | Stable | <40 | 4 | 177 (≈ 81.9 µg/mL) | 21 | 18 | 191 (≈ 88.3 µg/mL) | > 33000 | – | – | – | – | < 10 | < 10 | – |
| CS(=O)(=O)c1ccc(-c2cnc3ccc(-c4cccc(S(=O)(=O)CCCN)c4)nn23)cc1 | Stable | Stable | Stable | <40 | 4 | > 200 | 2.6 | 3 | > 200 | > 33000 | > 1000 | Non-toxic | Non-toxic | > 1000 | < 10 | < 10 | – |
| C[S+]([O-])c1ccc(-c2cnc3ccc(-c4cccc([S+](C)[O-])c4)nn23)cc1 (stereo not given) | Unstable | Unstable | Unstable | 99.8 | 25 | 192 (≈ 75.9 µg/mL) | 30 | 35 | 205 (≈ 81.1 µg/mL) | 12000 | – | – | – | – | – | 760 | 2440 |
| C[S+]([O-])c1cccc(-c2ccc3ncc(-c4ccc(S(C)(=O)=O)cc4)n3n2)c1 (stereo not given) | Unstable | Unstable | Unstable | 99.8 | 14 | 157 (≈ 64.6 µg/mL) | 36 | 39 | 188 (≈ 77.4 µg/mL) | 4000 | – | – | – | – | – | 490 | 590 |
| NC(=O)c1ccc(-c2cnc3ccc(-c4cccc(S(=O)(=O)C5CC5)c4)nn23)cc1 | – | – | – | – | – | < 5 | 1.2 | 1.5 | 6.3 (≈ 2.64 µg/mL) | – | > 1000 | Non-toxic | Non-toxic | > 1000 | – | – | – |
| CS(=O)(=O)c1cccc(-c2ccc3ncc(-c4ccc(C(=O)O)cc4)n3n2)c1 | – | – | – | – | – | – | – | – | – | – | > 1000 | Non-toxic | Non-toxic | > 1000 | – | – | – |
| CS(=O)(=O)c1ccc(-c2cnc3ccc(-c4cncc(N)c4)nn23)cc1 | – | – | – | – | – | 15 (≈ 5.48 µg/mL) | 55 | 69 | 174 (≈ 63.6 µg/mL) | – | – | – | – | – | – | – | – |
| CS(=O)(=O)c1cncc(-c2ccc3ncc(-c4ccc(S(C)(=O)=O)nc4)n3n2)c1 | – | – | – | – | – | 13 (≈ 5.58 µg/mL) | 610 | 808 | 52 (≈ 22.3 µg/mL) | – | – | – | – | – | – | – | – |
| CS(=O)(=O)c1ccc(-c2cnc3ccc(-c4cncc(S(C)(=O)=O)c4)nn23)cc1 | – | – | – | – | – | < 5 | 82 | 96 | < 5 | – | – | – | – | – | – | – | – |
